Data reported in ChEMBL document CHEMBL1156629, “Synthesis and discovery of high affinity folate receptor-specific glycinamide ribonucleotide formyltransferase inhibitors with antitumor activity” (J Med Chem, 2008).
Active and inactive are the calls of the source. The rule behind the calls is not given here.

Legend:
[1] = Antiproliferative activity against human RFC expressing Chinese hamster PC43-10 cells; conditions: Cricetulus griseus
R2 = assay: Antiproliferative activity against human RFC expressing Chinese hamster R2 cells
[2] = Antiproliferative activity against human FRalpha expressing Chinese hamster RT16 cells in presence of folic acid; conditions: Cricetulus griseus
KB [3] = assay: Antiproliferative activity against human RFC and FRalpha expressing human KB cells in presence of folic acid
IGROV-1 [4] = assay: Antiproliferative activity against human RFC and FRalpha expressing human IGROV1 cells in presence of folic acid
[5] = biological target: T1, Reduced folate transporter (Homo sapiens) (UniProt P41440); assay: Inhibition of human RFC-mediated [3H]MTX transport expressed in Chinese hamster PC43-10 cells; format: cell-based; parameters: concentration or dose not given beside the values; conditions: concentration not given here
T1 sequence (whole entry): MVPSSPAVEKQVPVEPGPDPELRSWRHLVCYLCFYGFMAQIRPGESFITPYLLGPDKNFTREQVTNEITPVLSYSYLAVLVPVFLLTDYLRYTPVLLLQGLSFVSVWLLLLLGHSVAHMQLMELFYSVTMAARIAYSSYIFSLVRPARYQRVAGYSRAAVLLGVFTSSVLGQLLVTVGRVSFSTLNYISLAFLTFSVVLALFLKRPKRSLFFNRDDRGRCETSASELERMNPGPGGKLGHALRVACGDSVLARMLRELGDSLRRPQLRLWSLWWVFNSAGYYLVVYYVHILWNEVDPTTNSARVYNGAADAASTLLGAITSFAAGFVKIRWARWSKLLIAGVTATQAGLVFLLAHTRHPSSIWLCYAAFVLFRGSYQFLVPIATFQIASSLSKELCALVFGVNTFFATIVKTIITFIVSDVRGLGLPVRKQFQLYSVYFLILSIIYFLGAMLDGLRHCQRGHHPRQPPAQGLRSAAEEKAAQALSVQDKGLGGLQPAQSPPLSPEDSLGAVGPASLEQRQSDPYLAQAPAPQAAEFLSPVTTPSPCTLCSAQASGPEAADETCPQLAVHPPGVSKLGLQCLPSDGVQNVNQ

[6] = biological target: Folate receptor alpha (Homo sapiens) (UniProt P15328); assay: Displacement of [3H]folic acid from human FRalpha in Chinese hamster RT16 cells; format: cell-based
Folate receptor alpha (Homo sapiens), sequence (P15328 25-234 limits assumed): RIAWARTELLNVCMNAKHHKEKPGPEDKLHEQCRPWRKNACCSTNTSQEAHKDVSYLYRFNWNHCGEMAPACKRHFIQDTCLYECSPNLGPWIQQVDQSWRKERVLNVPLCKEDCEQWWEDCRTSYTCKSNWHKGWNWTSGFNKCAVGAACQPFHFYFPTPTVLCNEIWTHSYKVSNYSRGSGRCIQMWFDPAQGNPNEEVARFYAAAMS
Summary of the method: (§1)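 Cells were acid-stripped (pH 3.5 acetate buffer) and washed in ice-cold HEPES-buffered saline, pH 7.4. They were then incubated 15 min at 0°C with 50 nM [3H]folic acid (0.5 Ci/mmol) and a range of unlabeled ligand concentrations. Bound label was normalized to Lowry protein. […] Mean of 3 experiments.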

[7] = biological target: Folate receptor beta (Homo sapiens) (UniProt P14207); assay: Displacement of [3H]folic acid from human FRbeta in Chinese hamster D4 cells; format: cell-based; summary of the method: as §1
Folate receptor beta (Homo sapiens), sequence (P14207 17-230 limits assumed): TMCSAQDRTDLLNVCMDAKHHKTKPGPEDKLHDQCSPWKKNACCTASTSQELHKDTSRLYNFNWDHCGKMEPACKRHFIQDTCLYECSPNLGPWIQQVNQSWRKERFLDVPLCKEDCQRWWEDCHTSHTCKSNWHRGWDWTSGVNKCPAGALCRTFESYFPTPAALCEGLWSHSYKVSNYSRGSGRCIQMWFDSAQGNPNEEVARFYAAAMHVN

[8] = biological target: T2, Trifunctional purine biosynthetic protein adenosine-3 (Mus musculus, UniProt Q64737); assay: Inhibition of mouse recombinant GARFTase
T2 sequence (Q64737 whole entry): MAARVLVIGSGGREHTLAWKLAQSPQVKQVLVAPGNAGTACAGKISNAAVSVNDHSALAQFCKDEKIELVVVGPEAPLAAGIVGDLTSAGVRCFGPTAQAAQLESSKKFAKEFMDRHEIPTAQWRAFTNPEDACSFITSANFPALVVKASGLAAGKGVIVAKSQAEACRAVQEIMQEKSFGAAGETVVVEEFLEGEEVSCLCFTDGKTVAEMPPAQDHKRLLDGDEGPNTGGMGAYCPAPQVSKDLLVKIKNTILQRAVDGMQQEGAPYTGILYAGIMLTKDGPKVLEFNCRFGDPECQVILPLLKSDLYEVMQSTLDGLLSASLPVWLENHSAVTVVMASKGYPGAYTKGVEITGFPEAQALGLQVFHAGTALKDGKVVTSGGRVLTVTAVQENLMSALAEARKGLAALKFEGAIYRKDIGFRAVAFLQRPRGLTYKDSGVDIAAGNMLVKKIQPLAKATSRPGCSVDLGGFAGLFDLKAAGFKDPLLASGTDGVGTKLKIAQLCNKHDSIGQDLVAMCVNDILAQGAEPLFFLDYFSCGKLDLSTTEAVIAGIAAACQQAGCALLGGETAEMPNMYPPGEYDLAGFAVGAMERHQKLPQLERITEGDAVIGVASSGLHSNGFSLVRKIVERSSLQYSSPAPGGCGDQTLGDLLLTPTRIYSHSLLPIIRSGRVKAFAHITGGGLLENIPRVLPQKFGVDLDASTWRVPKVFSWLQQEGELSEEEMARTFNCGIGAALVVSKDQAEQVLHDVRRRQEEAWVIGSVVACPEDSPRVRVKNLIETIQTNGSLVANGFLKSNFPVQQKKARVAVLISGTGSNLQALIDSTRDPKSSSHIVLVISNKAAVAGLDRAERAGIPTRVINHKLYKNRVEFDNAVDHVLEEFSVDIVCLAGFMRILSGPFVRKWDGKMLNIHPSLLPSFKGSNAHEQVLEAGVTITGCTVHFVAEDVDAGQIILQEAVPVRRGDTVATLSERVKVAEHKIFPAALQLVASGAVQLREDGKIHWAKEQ

KB [9] = assay: cells; conditions: Homo sapiens, read-out: INH
KB [10] = assay: cells; conditions: Homo sapiens
[11] = Antiproliferative activity against human FRbeta expressing Chinese hamster D4 cells in presence of folic acid; conditions: Cricetulus griseus
[12] = biological target: T3, Trifunctional purine biosynthetic protein adenosine-3 (Homo sapiens, UniProt P22102)
T3 sequence (P22102 whole entry): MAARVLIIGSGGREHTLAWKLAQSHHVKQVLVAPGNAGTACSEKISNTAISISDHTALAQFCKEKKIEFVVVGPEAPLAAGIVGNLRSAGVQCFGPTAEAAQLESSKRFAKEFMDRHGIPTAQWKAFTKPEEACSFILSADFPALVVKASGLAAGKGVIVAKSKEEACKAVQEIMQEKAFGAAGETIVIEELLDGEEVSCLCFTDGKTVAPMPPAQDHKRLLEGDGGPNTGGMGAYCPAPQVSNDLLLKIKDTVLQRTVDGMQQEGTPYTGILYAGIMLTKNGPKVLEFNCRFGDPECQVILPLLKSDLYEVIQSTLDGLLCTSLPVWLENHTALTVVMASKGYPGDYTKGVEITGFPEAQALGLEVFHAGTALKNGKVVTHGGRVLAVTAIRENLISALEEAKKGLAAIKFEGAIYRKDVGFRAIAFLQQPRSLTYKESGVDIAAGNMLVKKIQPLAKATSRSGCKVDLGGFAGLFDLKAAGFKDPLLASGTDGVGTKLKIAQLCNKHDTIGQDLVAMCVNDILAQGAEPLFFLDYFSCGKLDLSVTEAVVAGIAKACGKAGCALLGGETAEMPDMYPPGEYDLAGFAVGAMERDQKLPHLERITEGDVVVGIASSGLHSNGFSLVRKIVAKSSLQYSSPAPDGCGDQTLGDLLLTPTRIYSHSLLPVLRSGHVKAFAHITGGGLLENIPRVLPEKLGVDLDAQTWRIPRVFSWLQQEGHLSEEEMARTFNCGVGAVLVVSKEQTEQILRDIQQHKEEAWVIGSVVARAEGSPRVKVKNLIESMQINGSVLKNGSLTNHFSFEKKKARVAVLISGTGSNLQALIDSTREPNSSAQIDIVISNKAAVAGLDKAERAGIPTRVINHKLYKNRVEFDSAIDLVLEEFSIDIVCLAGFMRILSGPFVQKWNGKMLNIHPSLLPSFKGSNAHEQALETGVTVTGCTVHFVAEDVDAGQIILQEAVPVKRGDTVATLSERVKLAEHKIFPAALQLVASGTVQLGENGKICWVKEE

IGROV-1 [13] = assay: Antiproliferative activity against human RFC and FRalpha expressing human IGROV1 cells
cells [14] = conditions: Cricetulus griseus, RT16
cells [15] = conditions: Cricetulus griseus, D4
[16] = biological target: T1, Reduced folate transporter (Homo sapiens); assay: Inhibition of human RFC-mediated [3H]MTX transport in Chinese hamster PC43-10 cells at 10 uM; format: cell-based

| inhibition [16] [%] | SMILES | IC50 [1] [nM] | IC50 (R2) [nM] | IC50 [2] [nM] | IC50 (KB [3]) [nM] | IC50 (IGROV-1 [4]) [nM] | inhibition [5] [%] | Activity [6] | Activity [7] | IC50 [8] [nM] | IC50 [11] [nM] | other results |
| --- | --- | --- | --- | --- | --- | --- | --- | --- | --- | --- | --- | --- |
| – | Nc1nc2[nH]c(CCCCc3ccc(C(=O)N[C@@H](CCC(=O)O)C(=O)O)cc3)cc2c(=O)[nH]1 | > 1000 | > 1000 | > 1000 | > 1000 | > 1000 | < 20 | Active | Active | 150 | – | inhibition at 1 µM (KB [9]): > 97% |
| – | Cc1nc(=O)c2cc(CN(C)c3ccc(C(=O)N[C@@H](CCC(=O)O)C(=O)O)s3)ccc2[nH]1 [RALTITREXED] | – | – | – | – | – | – | – | – | – | – | inhibition at 1 µM (KB [9]): > 99% |
| – | Nc1nc2ccc3ccc(CNc4ccc5c(c4)CN([C@@H](CCC(=O)O)C(=O)O)C5=O)cc3c2c(=O)[nH]1 | – | – | > 1000 | 32 | – | – | – | – | – | – | IC50 (KB [10]): 5.8 nM |
| – | COc1cc(NCc2ccc3nc(N)nc(N)c3c2C)cc(OC)c1OC [TRIMETREXATE] | – | – | – | – | 8.6 | – | – | – | – | 6.1 | – |
| – | Nc1nc2[nH]c(CCCCCc3ccc(C(=O)N[C@@H](CCC(=O)O)C(=O)O)cc3)cc2c(=O)[nH]1 | > 1000 | > 1000 | > 1000 | > 1000 | > 1000 | < 20 | Active | Active | 2260 | > 1000 | IC50 [12]: 7.2 nM |
| – | Nc1nc2[nH]c(CCCc3ccc(C(=O)N[C@@H](CCC(=O)O)C(=O)O)cc3)cc2c(=O)[nH]1 | 304 | 448 | > 1000 | > 1000 | > 1000 | < 20 | Active | Active | 2440 | > 1000 | – |
| – | Nc1nc2[nH]c(Cc3ccc(C(=O)N[C@@H](CCC(=O)O)C(=O)O)cc3)cc2c(=O)[nH]1 | > 1000 | > 1000 | > 1000 | > 1000 | > 1000 | < 20 | – | – | > 20000 | > 1000 | IC50 (IGROV-1 [13]): > 1000 nM; IC50 [12]: > 1000 nM; IC50 (cells [14]): > 1000 nM; IC50 (cells [15]): > 1000 nM; IC50 (KB [10]): > 1000 nM |
| 60 | CN(Cc1cnc2nc(N)nc(N)c2n1)c1ccc(C(=O)N[C@@H](CCC(=O)O)C(=O)O)cc1 [METHOTREXATE] | – | – | – | – | – | – | – | – | – | – | – |
| 60 | Nc1nc(=O)c2c([nH]1)NCC(CNc1ccc(C(=O)N[C@@H](CCC(=O)O)C(=O)O)cc1)N2C=O (stereo partly specified) | – | – | – | – | – | – | – | – | – | – | – |
| – | Nc1nc2[nH]c(CCCCCCc3ccc(C(=O)N[C@@H](CCC(=O)O)C(=O)O)cc3)cc2c(=O)[nH]1 | > 1000 | > 1000 | > 1000 | > 1000 | > 1000 | < 20 | Active | Active | 2510 | > 1000 | IC50 (IGROV-1 [13]): 309 nM; IC50 [12]: 8.6 nM; IC50 (cells [14]): 162 nM; IC50 (cells [15]): 198 nM |
| 60 | Nc1nc2[nH]cc(CCc3ccc(C(=O)N[C@@H](CCC(=O)O)C(=O)O)cc3)c2c(=O)[nH]1 [PEMETREXED] | – | – | – | – | 200 | – | – | – | – | – | – |
| 60 | Nc1nc2c(c(=O)[nH]1)C[C@@H](CCc1ccc(C(=O)N[C@@H](CCC(=O)O)C(=O)O)cc1)CN2 [LOMETREXOL] | – | – | 188 | – | – | – | – | – | – | 275 | – |
